Results: ChEMBL document CHEMBL4145471, “New 1,5 and 2,5-disubstituted tetrazoles-dependent activity towards surface barrier of Candida albicans” (Eur J Med Chem, 2018)

Experiments:
Type in all cases: functional
[1] = test system: Candida albicans; assay: Antifungal activity against Candida albicans ATCC 90028 at 2 ug/ml after 48 hrs relative to control
Outline: (§1)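 Planktonic broth microdilution per M27-A3 in MOPS-buffered RPMI 1640 (pH 7.0), final inoculum 1.8×10^3 cells/mL, compounds 0.0313–16 µg/mL from 1600 µg/mL stocks in ethanol or DMSO. Incubated at 35°C without agitation; OD405 read at 18 and 48 h. % inhibition was derived from test, sterility (no inoculum) and solvent growth-control wells. Amphotericin B at 0.5 µg/mL served as the 100% control.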

[2] = test system: Candida albicans; assay: Antifungal activity against Candida albicans ATCC 90028 at 0.125 ug/ml after 48 hrs relative to control; outline: as §1
[3] = test system: Candida albicans; assay: Antifungal activity against Candida albicans ATCC 90028 at 8 ug/ml after 18 hrs relative to control; outline: as §1
[4] = test system: Candida albicans; assay: Antifungal activity against Candida albicans ATCC 90028 at 0.5 ug/ml after 48 hrs relative to control; outline: as §1
[5] = test system: Candida albicans; assay: Antifungal activity against Candida albicans ATCC 90028 at 0.125 ug/ml after 18 hrs relative to control; outline: as §1
[6] = test system: Candida albicans; assay: Antifungal activity against Candida albicans ATCC 90028 at 0.25 ug/ml after 18 hrs relative to control
Outline: (§2)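 Fluconazole (water stock, diluted in RPMI 1640) tested by CLSI M27-A3 broth microdilution against C. albicans ATCC 90028. Inoculum 1.8×10^3 cells/mL in RPMI 1640 buffered with MOPS, pH 7.0. Incubation at 35°C without agitation, read at 18 and 48 h. Growth by OD405 and visually; inhibition % calculated against solvent growth-control wells after subtracting sterility-control wells.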

[7] = test system: Candida albicans; assay: Antifungal activity against Candida albicans ATCC 90028 at 0.0625 ug/ml after 18 hrs relative to control
[8] = test system: Candida albicans; assay: Antifungal activity against Candida albicans ATCC 90028 at 16 ug/ml after 48 hrs relative to control; outline: as §1
[9] = test system: Candida albicans; assay: Antifungal activity against Candida albicans ATCC 90028 at 4 ug/ml after 18 hrs relative to control; outline: as §1
[10] = test system: Candida albicans; assay: Antifungal activity against Candida albicans ATCC 90028 at 1 ug/ml after 48 hrs relative to control; outline: as §1
[11] = test system: Candida albicans; assay: Antifungal activity against Candida albicans ATCC 90028 at 0.5 ug/ml after 18 hrs relative to control; outline: as §1
[12] = test system: Candida albicans; assay: Antifungal activity against Candida albicans ATCC 90028 at 8 ug/ml after 48 hrs relative to control; outline: as §1
[13] = test system: Candida albicans; assay: Antifungal activity against Candida albicans ATCC 90028 at 0.0625 ug/ml after 48 hrs relative to control; outline: as §1
[14] = test system: Candida albicans; assay: Antifungal activity against Candida albicans ATCC 90028 at 0.0313 ug/ml after 48 hrs relative to control
[15] = test system: Candida albicans; assay: Antifungal activity against Candida albicans ATCC 90028 at 0.0313 ug/ml after 18 hrs relative to control
[16] = test system: Candida albicans; assay: Antifungal activity against Candida albicans ATCC 90028 at 1 ug/ml after 18 hrs relative to control; outline: as §1
[17] = test system: Candida albicans; assay: Antifungal activity against Candida albicans ATCC 90028 at 4 ug/ml after 48 hrs relative to control; outline: as §1
[18] = test system: Candida albicans; assay: Antifungal activity against Candida albicans ATCC 90028 at 2 ug/ml after 18 hrs relative to control; outline: as §1
[19] = test system: Candida albicans; assay: Antifungal activity against Candida albicans ATCC 90028 at 16 ug/ml after 18 hrs relative to control; outline: as §1
[20] = test system: Candida albicans; assay: Fungicidal activity against Candida albicans ATCC 90028 at 16 ug/ml after 48 hrs by M27-A3 microdilution method
Outline: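 After 48 h at 35°C in M27-A3 microdilution plates (compound at 16 µg/mL), 50 µL aliquots from treated and solvent-control wells were diluted 10^4 in PBS and plated on drug-free Sabouraud dextrose agar, then incubated 48 h at 35°C. Reduction R = lg CFU/mL control − lg CFU/mL treated; R ≥ 3 defined as fungicidal.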

[21] = test system: Candida albicans; assay: Antifungal activity against Candida albicans ATCC 90028 at 0.25 ug/ml after 48 hrs relative to control; outline: as §2

Compound | Activity [1] [%] | Activity [2] [%] | Activity [3] [%] | Activity [4] [%] | Activity [5] [%] | Activity [6] [%] | Activity [7] [%] | Activity [8] [%] | Activity [9] [%] | Activity [10] [%] | Activity [11] [%] | Activity [12] [%] | Activity [13] [%] | Activity [14] [%] | Activity [15] [%] | Activity [16] [%] | Activity [17] [%] | Activity [18] [%] | Activity [19] [%] | Activity [20] [log10CFU/ml] | also measured
c1ccc(-c2nnn(CCCN3CCOCC3)n2)cc1 | 98.84 | 97.95 | 99.94 | 99.59 | 99.81 | 99.96 | 99.93 | 99.31 | 99.64 | 98.87 | 99.52 | 98.82 | 99.55 | 98.98 | 94.63 | 80.42 | 99.15 | 85.92 | 97.02 | -0.34 | Activity [21]: 99.13%
Cc1ccc(-c2nnn(CCCCl)n2)cc1 | 98.87 | 98.92 | 99.06 | 98.95 | 98.66 | 99.45 | 99.06 | 98.26 | 99.63 | 98.65 | 97.59 | 99.08 | 99.12 | 98.94 | 98.95 | 99.6 | 98.84 | 98.39 | 98.46 | 0.65 | Activity [21]: 98.79%
ClCCCn1nnc(-c2ccc(Cl)cc2)n1 | 99.24 | 98.9 | 98.47 | 98.74 | 99.94 | 99.99 | 99.94 | 98.74 | 99.02 | 99.1 | 96.41 | 98.75 | 98.83 | 99 | 96.23 | 91.33 | 98.93 | 99.22 | 100 | 0.26 | Activity [21]: 99.04%
CCOC(=O)CCn1nnnc1-c1ccccc1Cl | 99.07 | 99.24 | 99.99 | 99.06 | 99.93 | 99.78 | 99.98 | 99.28 | 99.9 | 99.17 | 97.11 | 99.17 | 99.19 | 99.2 | 99.33 | 87.68 | 99.25 | 92.75 | 99.55 | -0.01 | Activity [21]: 99.02%
CCOC(=O)CCn1nnnc1-c1ccccc1 | 97.06 | 99.01 | 99.4 | 98.96 | 99.99 | 95.76 | 99.37 | 98.96 | 98.44 | 98.87 | 98.87 | 99.02 | 99.26 | 99.23 | 99.69 | 95.93 | 98.91 | 90.79 | 99.13 | 0.16 | Activity [21]: 98.01%
ClCCCn1nnc(-c2ccccc2)n1 | 99.57 | 99.19 | 99.54 | 99.16 | 99.65 | 98.55 | 99.99 | 99.22 | 99.53 | 97.6 | 99.1 | 99.63 | 99.76 | 99.38 | 99.51 | 62.02 | 99.29 | 99.25 | 99.36 | -0.23 | Activity [21]: 99.16%
CCOC(=O)CCn1nnc(-c2ccccc2Cl)n1 | 99.41 | 98.82 | 99.23 | 98.84 | 99.97 | 99.86 | 99.86 | 98.83 | 100 | 98.86 | 96.86 | 98.84 | 98.78 | 99.27 | 97.51 | 99.38 | 99.05 | 99.98 | 100 | 0.19 | Activity [21]: 99.09%
ClCCCn1nnnc1-c1ccccc1 | 97.23 | 99.16 | 98.57 | 98.82 | 98.12 | 94.68 | 99.45 | 99.05 | 98.66 | 98.8 | 97.53 | 98.81 | 99.12 | 99.02 | 99.65 | 96.69 | 98.9 | 95.82 | 98.95 | -0.18 | Activity [21]: 98.19%
ClCCCn1nnc(-c2ccccc2Cl)n1 | 98.6 | 99.13 | 98.9 | 98.89 | 99.62 | 99.95 | 98.61 | 98.34 | 99.32 | 98.69 | 98.9 | 99.05 | 99.03 | 99.17 | 99.97 | 98.99 | 98.5 | 95 | 94.16 | 0.51 | Activity [21]: 98.96%
CCOC(=O)CCn1nnnc1-c1ccc(C)cc1 | 97.05 | 98.94 | 98.51 | 99.08 | 99.61 | 95.87 | 99.59 | 98.82 | 99.94 | 99.04 | 98.88 | 98.86 | 99.11 | 99.34 | 99.74 | 98.46 | 99.01 | 89.93 | 98.97 | -0.54 | Activity [21]: 98.72%
